Measured values published in PubChem BioAssay AID623965 (Broad Institute, 2012).
“And” between values parts separate entries of the source, which are not always exact repeats. Identical values can stand only once.

Tested on: Candida glabrata growth in glycerol medium, OD600, 48 h
Test: C. glabrata glycerol-medium growth inhibitors tested alone – glycerol carbon source, dry powder, plate reader, set 3, dose response (AID 623965)
Summary of the method: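 Test system: Candida glabrata yeast cells; Buffer or medium: CSM synthetic medium with glycerol as carbon source; Incubation: 48 h at 30 °C, no shaking; Measured by: OD600 absorbance.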

## CCOC(=O)N1C(=O)C2(CCCCC2)N(c2ccc(C)cc2)C1=S
  AC50: 57.6 nM and 55.3 nM

## CCOC(=O)N1C(=O)C2(CCCCC2)N(c2ccc(Cl)cc2)C1=S
  AC50: 29.7 nM

## CCOC(=O)N1C(=O)C2(CCCCC2)N(c2cccc(C)c2)C1=S
  AC50: 38.6 nM

## CC1/C=C/C=C\C=C\C=C\C=C\C=C\C=C\C(O[C@H]2OC(C)C(O)C(N)C2O)CC2OC(O)(CC(O)CC(O)C(O)CCC(O)CC(O)CC(=O)OC(C)C(C)C1O)CC(O)C2C(=O)O (stereo partly drawn)
  AC50: 1410 nM

## CCOC(=O)N1C(=O)C2(CCCCC2)N(c2ccccc2)C1=S
  AC50: 33.5 nM

## CCOC(=O)N1C(=O)C2(CCCCC2)N(c2ccc(C#N)cc2)C1=S
  AC50: 39.8 nM

## C/C=C/[C@@H]1[C@H]2C[C@@H](C)CC[C@@H]2C(C)=C[C@H]1C(=O)c1c(O)c(-c2ccc(O)cc2)c[nH]c1=O
  AC50: 2940 nM

## CCOC(=O)N1C(=O)C2(CCCCC2)N(c2ccc(F)cc2)C1=S
  AC50: 11.3 nM
